Results on 97 compounds are retold here after ChEMBL document CHEMBL4513216, “Probing the Open Global Health Chemical Diversity Library for Multistage-Active Starting Points for Next-Generation Antimalarials” (ACS Infect Dis, 2020).

The nature of this data set: Toxicity liver stage against HepG2, at 10uM. The data set is classed as cell-based. The arrangement: test concentration 10 uM, cell line HepG2-A16-CD81EGFP. The settings on record: human, HepG2-A16-CD81EGFP cells; read-out: INHIBITION
The method, boiled down: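 Uninfected HepG2-A16-CD81EGFP cells, 3 × 10^3 per well, 1536-well, plated on prespotted compound at 10 μM final, parasite-free screening media added to match infected plates; puromycin 10 μM positive, DMSO 0.5% negative; run in parallel with 48 h PbLuc assay at 37 °C, 5% CO2; viability by CellTiter-Glo luminescence, normalized to controls.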
With `CS(=O)(=O)N1CCc2[nH]nc(Cc3cccs3)c2C1`, the cytotoxicity at 10 µM worked out at 1.44%.

On to `Cn1cc(C(=O)NCCc2csc(-c3ccccc3)n2)ccc1=O`, for which the cytotoxicity at 10 µM is -6.7%.

For `CCN(CC)CCCC(C)NC(=O)c1ccccc1-n1cccn1` (configuration not stated), the cytotoxicity at 10 µM is 15.9%.

As to `COc1ccccc1C(=O)N1CCCC1c1ncc2c(n1)CCNC2` (configuration not stated), the cytotoxicity at 10 µM was -12.3%.

For the compound `CCC(O)CN1CCN(C(=O)C2(c3ccc(C)c(OC)c3)CC2)CC1` (configuration not stated), the cytotoxicity at 10 µM turned out to be 3.83%.

As for `COC(=O)c1ccc(-c2cc(C(F)(F)F)cc(N(C)C)n2)cc1`, the cytotoxicity at 10 µM is -0.409%.

With `COc1ccccc1CC(=O)N(C)Cc1cc(C)on1`, the cytotoxicity at 10 µM came out at 4.76%.

With `COc1ccc(F)cc1C(=O)Nc1nnc(C)s1`, the cytotoxicity at 10 µM was found to be 11.1%.

Turning to `CC(C)NC(=O)N[C@H]1C[C@@H](c2nc(-c3ccc(F)cc3)no2)N(C)C1`, the cytotoxicity at 10 µM was -7.97%.

On to `Cc1noc(C)c1CN1CCO[C@H]2CN(C(=O)N3CCCC3)C[C@H]21`, for which the cytotoxicity at 10 µM was 8.01%.

With `CC(C)COCCC(=O)Nc1cccnc1-n1cncn1`, the cytotoxicity at 10 µM was 1.28%.

On to `CCn1ncc(C(=O)NCCc2nc(-c3ccc(C)cc3)n[nH]2)c1C`, for which the cytotoxicity at 10 µM worked out at 8%.

`Cc1nc(C2CCNC2)nc2c1CCC(=O)N2CC(C)C` (configuration not stated): the cytotoxicity at 10 µM was 2.04%.

Consider `COCC1CN(C(=O)CNC(C)=O)Cc2ncnn2C1` (configuration not stated), for which the cytotoxicity at 10 µM is -12.4%.

`COc1ncc(NCc2csc(-c3ccco3)n2)cc1C(N)=O`: the cytotoxicity at 10 µM was -17.9%.

On to `O=C(CN1CCOc2ccccc2C1)N1Cc2cnn(CCO)c2C1`, for which the cytotoxicity at 10 µM was -3.24%.

For the compound `NC(CNS(=O)(=O)Cc1cccc2cccnc12)c1ccccc1` (configuration not stated), the cytotoxicity at 10 µM is -5.39%.

In the case of `COc1ccc(C(NC(=O)NCc2nnc3n2CCC3)C2CC2)cc1` (configuration not stated), the cytotoxicity at 10 µM turned out to be 11.7%.

Consider `Cc1ccc(CNCC2Cn3nnc(-c4cccc(F)c4)c3CO2)o1` (configuration not stated), for which the cytotoxicity at 10 µM was -0.617%.

For `CN(Cc1nc(C(F)(F)F)cs1)C(=O)CCc1ccccn1`, the cytotoxicity at 10 µM was found to be 23.5%.

Take `O=C(c1cc(=O)n(-c2ccccc2)[nH]1)N1CCOCC(O)C1` (configuration not stated): the cytotoxicity at 10 µM was -0.205%.

In the case of `CCC(=O)NCC(=O)NCC1(c2c(F)cccc2F)CCCC1`, the cytotoxicity at 10 µM is -0.147%.

As for `COc1cccc(N2CCN(Cc3cc(C)cc(F)c3)CC2=O)c1`, the cytotoxicity at 10 µM worked out at 25.9%.

Turning to `Cc1cc(NC(=O)CO)nn1-c1ccc(Cl)cc1Cl`, the cytotoxicity at 10 µM is -142%.

As for `Cc1cccc(CN2CCc3nnc(CN4CCCCC4)n3CC2)n1`, the cytotoxicity at 10 µM was -1.45%.

For `CC(C(=O)N1CCCCC1)n1nc(-c2cccs2)cc(N)c1=O` (configuration not stated), the cytotoxicity at 10 µM amounted to 10.8%.

For the compound `COc1ccc(CCCN(C)C(=O)c2cc(Cl)c[nH]2)cc1OC`, the cytotoxicity at 10 µM is -1.24%.

On to `CC1CN(C)c2ccccc2CN1CCn1cncn1` (configuration not stated), for which the cytotoxicity at 10 µM was -12.7%.

For the compound `COCc1csc(NC(=O)NCc2ccccn2)n1`, the cytotoxicity at 10 µM was determined as 11.3%.

As to `CCN(C)c1ncnc2c1CCN(C(=O)N1CCOCC1)CC2`, the cytotoxicity at 10 µM turned out to be 0.223%.

Regarding `CC(C)N1CCC(N2CCN(C3CCCCC3)CC2CCO)CC1` (configuration not stated), the cytotoxicity at 10 µM was -9.63%.

Consider `CNC(=O)[C@@H]1C[C@@H](NC(=O)CSc2ccccc2)CN1C1CCOCC1`, for which the cytotoxicity at 10 µM amounted to 2.14%.

In the case of `CCOc1ncccc1NC(=O)NC1CCCN(S(C)(=O)=O)C1` (configuration not stated), the cytotoxicity at 10 µM was -3.62%.

For `CC(=O)NC1CCN(c2nc(N)nc3c2CCCC3)C1` (configuration not stated), the cytotoxicity at 10 µM was found to be 0.452%.

On to `CCSCCC(C)N(C)C(=O)c1cc(C)on1` (configuration not stated), for which the cytotoxicity at 10 µM is -7.32%.

As to `O=C1CCC2(CCCN(C(=O)Cc3cccnc3)C2)N1` (configuration not stated), the cytotoxicity at 10 µM amounted to 6.88%.

Turning to `COc1c(CNC2CCSc3ccc(F)cc32)c(C)nn1C` (configuration not stated), the cytotoxicity at 10 µM amounted to 32.8%.

As to `Cc1nn(C)c(Oc2ccc(Cl)cc2)c1CN1CCOC(CN)C1` (configuration not stated), the cytotoxicity at 10 µM was 8.85%.

In the case of `CCNc1cc2c(nn1)CCN(C(=O)C(C)c1c(C)noc1C)C2` (configuration not stated), the cytotoxicity at 10 µM was -4.05%.

Regarding `Cc1cscc1C(=O)N1CCCC1CC(=O)c1cnn(C)c1` (configuration not stated), the cytotoxicity at 10 µM was -3.4%.

Take `Cc1ccc(CC(=O)N(CC2CN(C)CCO2)c2nccs2)cn1` (configuration not stated): the cytotoxicity at 10 µM is -9.89%.

For `O=S(=O)(c1ccccc1Cl)N1CCC2(CC1)OCCS2`, the cytotoxicity at 10 µM is -4.84%.

Turning to `CCn1nc(-c2ccccc2F)ccc1=O`, the cytotoxicity at 10 µM came to 12.9%.

Turning to `O=C(c1ccco1)N1CC[C@H]2[C@H]1CCN2S(=O)(=O)C1CC1`, the cytotoxicity at 10 µM is 9.22%.

With `CC(C)(C)n1ncc2c1CCCC2NCc1ccc2c(c1)OCCO2` (configuration not stated), the cytotoxicity at 10 µM worked out at 1.7%.

Regarding `Cc1cc(C(=O)N2CCCCC2c2nc3cc(F)ccc3[nH]2)no1` (configuration not stated), the cytotoxicity at 10 µM is 19.6%.

As to `Cn1nc(CN2CCCCC2)c2c1CN(C(=O)c1ccccc1)C2`, the cytotoxicity at 10 µM came out at 4.83%.

As to `Cc1cnc(CN2CCOC(Cn3nc(C)nc3C)C2)cn1` (configuration not stated), the cytotoxicity at 10 µM was 1.46%.

For `Cc1cc(C)n(CC(=O)N2CCCCC2CCc2cccs2)c(=O)n1` (configuration not stated), the cytotoxicity at 10 µM was 6.93%.

Consider `N#Cc1ccc(N2CCC3(CC2)CC(N2CCOCC2)CO3)cc1` (configuration not stated), for which the cytotoxicity at 10 µM was 19%.

Turning to `CC(C)OC(=O)N1CCC(Cc2ccc(C(=O)O)cc2)C1` (configuration not stated), the cytotoxicity at 10 µM worked out at 3.38%.

Regarding `Cc1ccc(CN2CCC(c3cnccn3)CC2)s1`, the cytotoxicity at 10 µM was -0.64%.

Regarding `Cn1ccc2cc(C(=O)NC3CCS(=O)(=O)C3)ccc21` (configuration not stated), the cytotoxicity at 10 µM stood at 0.979%.

As for `c1nc(CCNc2nc(C3CC3)nc3c2CCNCC3)c[nH]1`, the cytotoxicity at 10 µM was -130%.

On to `CS(=O)(=O)NCC1CCCN(C(=O)c2ccc(F)c(F)c2)C1` (configuration not stated), for which the cytotoxicity at 10 µM is -10.3%.

For the compound `Cn1cc(CN2CCc3nc4ccccc4c(=O)n3CC2)cn1`, the cytotoxicity at 10 µM is -1.57%.

Take `CN(Cc1ccc2c(c1)OCCO2)C(=O)Cn1ccccc1=O`: the cytotoxicity at 10 µM came out at 1.2%.

`CCSCCNC(=O)C(c1cccc(F)c1)N(C)C` (configuration not stated): the cytotoxicity at 10 µM is -11.9%.

As to `N#Cc1cccc(CN2CCN(C(=O)C3CCC3)[C@@H]3CS(=O)(=O)C[C@@H]32)c1`, the cytotoxicity at 10 µM is -3.49%.

On to `Cc1ccc(C)c2c(O)cc(CN3CCC(c4nncn4C)CC3)nc12`, for which the cytotoxicity at 10 µM is -2.24%.

Turning to `CN(Cc1nccn1C)S(=O)(=O)N1CCCC1c1ccco1` (configuration not stated), the cytotoxicity at 10 µM was found to be 3.21%.

Take `CC(C)(C)c1cc(C[C@H]2CNCC[C@H]2CC(=O)Nc2ccccc2)no1`: the cytotoxicity at 10 µM was -2.4%.

On to `COc1cccc(OC)c1CN1CCC2(CC(Nc3ccncn3)C2)C1` (configuration not stated), for which the cytotoxicity at 10 µM amounted to 3.71%.

In the case of `CC(C)N(Cc1cccnc1)C(=O)CNc1ccc(C#N)cc1`, the cytotoxicity at 10 µM worked out at 1.44%.

With `Cn1cc(CNC2CCc3ncnn3C2)c(-c2cccnc2)n1` (configuration not stated), the cytotoxicity at 10 µM was -5.92%.

For the compound `CCC(C)Oc1ccc(CNCCNS(C)(=O)=O)cc1Cl` (configuration not stated), the cytotoxicity at 10 µM was -6.78%.

As for `Fc1ccc2c(C3=CCN(Cc4nnc(C5CCC5)o4)CC3)c[nH]c2c1`, the cytotoxicity at 10 µM is -0.302%.

Take `COc1c(C2CCCN2Cc2cccc(C(N)=O)c2)c(C)nn1C` (configuration not stated): the cytotoxicity at 10 µM was -8.18%.

As to `CC(Oc1ccccc1)C(=O)N1CCCN(Cc2cscn2)CC1` (configuration not stated), the cytotoxicity at 10 µM was -3.92%.

Take `Cn1ccc2ccnc(CC3CN(C(=O)C4CCC(F)(F)CC4)C3)c21`: the cytotoxicity at 10 µM was -2.78%.

As for `CC(C)N1CC[C@@H]2OC[C@H](C(=O)Nc3cccnc3)C[C@@H]2C1`, the cytotoxicity at 10 µM came out at 15.7%.

On to `Cc1nc(-c2ccncc2)ncc1C(C)NC(=O)CN1CCCC1=O` (configuration not stated), for which the cytotoxicity at 10 µM came out at 1.74%.

Take `Cn1ccc(C(=O)NCc2ccccc2CN2CCCC2)cc1=O`: the cytotoxicity at 10 µM is -17.1%.

With `CCNC(=O)C(C)NC(=O)Nc1ccccc1Cl` (configuration not stated), the cytotoxicity at 10 µM was 5.72%.

For the compound `CN(Cc1ccco1)Cc1cncc2c1CCN(Cc1ccoc1)C2`, the cytotoxicity at 10 µM was -108%.

For `CC(C)n1c(C(=O)N2CCCC2)nc2c1CCN(c1ncccn1)C2`, the cytotoxicity at 10 µM was -6.72%.

As to `CCOC(CC)C(=O)NCCC(=O)N1CCN(c2ncccn2)CC1` (configuration not stated), the cytotoxicity at 10 µM is -3.91%.

Consider `CS(=O)(=O)N1CC[C@H]2OCC[C@@]2(C(=O)NCC2CC2)C1`, for which the cytotoxicity at 10 µM was -98.2%.

For `Cc1nc(N[C@H]2COC[C@@H]2N2CCCCC2)c2c(C)nn(C)c2n1`, the cytotoxicity at 10 µM is -1.21%.

Take `O=C1CC(c2cccs2)Cc2nc(O)c(C(=O)N3CCCC3)cc21` (configuration not stated): the cytotoxicity at 10 µM is -3.96%.

In the case of `CS(=O)(=O)NCCCN1CCCC1c1cccc(Br)c1` (configuration not stated), the cytotoxicity at 10 µM was -2.51%.

Regarding `CC(NCC1CCN(CCO)CC1)c1ccc(C(F)(F)F)cc1` (configuration not stated), the cytotoxicity at 10 µM is -7.28%.

For `CN1CCN(C(=O)CCCc2ccccc2)CC(O)(Cn2cccn2)C1` (configuration not stated), the cytotoxicity at 10 µM was -1.93%.

For the compound `Cc1nc(CN2CCCN(C(=O)c3cccnc3O)CC2)cs1`, the cytotoxicity at 10 µM is -8.51%.

On to `CCNC(=O)[C@@H]1C[C@@H](n2cc(CC3CCCCC3)nn2)CN1`, for which the cytotoxicity at 10 µM is 5.42%.

Turning to `Fc1ccc(-c2nccnc2C2CCCNC2)cc1` (configuration not stated), the cytotoxicity at 10 µM is -23.8%.

Regarding `CC(=O)c1cccc(OCCCC(=O)N(C)Cc2ccccn2)c1`, the cytotoxicity at 10 µM was -24.4%.

Turning to `Cc1ccnc(N2CCC(OCCN3CCCCC3)C2)n1` (configuration not stated), the cytotoxicity at 10 µM is -49.4%.

Consider `Cc1cc(COC(=O)[C@@H]2Cc3ccccc3CN2S(C)(=O)=O)no1`, for which the cytotoxicity at 10 µM is -9.87%.

On to `CCn1ncc(NC(=O)CCn2ncc3c(Cl)cccc32)c1C`, for which the cytotoxicity at 10 µM worked out at 7.74%.

Turning to `Cc1nc(N2CCN(C(=O)C3CC3)CC2)c2c(n1)c(C)nn2C`, the cytotoxicity at 10 µM is 5.42%.

Regarding `CCC1CN(Cc2cccc(C(=O)N(C)C)c2)CCN1CCOC` (configuration not stated), the cytotoxicity at 10 µM was -2.99%.

Consider `COc1cc(N2C[C@@H]3COC[C@]3(C(=O)NC3CC(F)(F)C3)C2)ncn1`, for which the cytotoxicity at 10 µM amounted to 14.7%.

`c1ccc(Cc2noc(CN(Cc3cccs3)CC3CCCO3)n2)cc1` (configuration not stated): the cytotoxicity at 10 µM is -5.77%.

On to `COc1ccc(CN2CCC(O)CC2)c(OC)c1`, for which the cytotoxicity at 10 µM is -9.18%.

On to `CCOC1CCCN(C(=O)c2[nH]nc(C(C)C)c2Br)C1` (configuration not stated), for which the cytotoxicity at 10 µM was -6.78%.

For `CCN1CCC(CC(=O)NCC(O)c2cccc(OC)c2)CC1` (configuration not stated), the cytotoxicity at 10 µM is -6.87%.
